This is a sample that favours compounds with a hit; in the whole collection about 2.5% have one here.
MC4R antagonist: antagonists of human melanocortin 4 receptor (MC4R); MC4R-expressing cells, MTII-stimulated cAMP, LANCE TR-FRET; inhibition, % at 6.5 µM; P32245; hit rate 0.48% among 360,000; AID 540295;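 active means inhibition above its plate's cutoff, the mean of tested wells on that plate plus 3 SD, cut at about 29% in these data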;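 further: 0% = Melanotan II alone and 100% = Melanotan II plus saturating MCL0020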
Target sequence (P32245 whole entry, looked up): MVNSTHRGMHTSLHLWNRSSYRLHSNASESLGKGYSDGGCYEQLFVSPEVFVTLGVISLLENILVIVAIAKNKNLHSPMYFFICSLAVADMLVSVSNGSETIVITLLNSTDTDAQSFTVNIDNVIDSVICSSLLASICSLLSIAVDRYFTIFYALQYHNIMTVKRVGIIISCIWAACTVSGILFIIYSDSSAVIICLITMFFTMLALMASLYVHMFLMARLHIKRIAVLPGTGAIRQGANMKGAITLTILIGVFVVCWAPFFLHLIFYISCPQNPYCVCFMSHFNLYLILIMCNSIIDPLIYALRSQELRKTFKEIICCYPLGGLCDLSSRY
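Assay system: U2OS-MC4R stable cell line; Also added: Melanotan II; Technique: Eu-cAMP/anti-cAMP TR-FRET, emission 671 nm; Times: 30-min compound, 1-h challenge, 1-h detection, room temperature.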
A1 inh: inhibitors of the anti-apoptotic protein A1, read as caspase activation. MEF A1-2A-BIM cells, Caspase-Glo 3/7 luminescence, 3 h; percent of clofoctol response, vehicle zero. caspase activation, % (test concentration not listed). hit rate 0.066% among 330,000;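 active means over half of replicate activation scores above 10%, or exactly half above 10 with the replicate mean above 10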
NALP1 inh: blocks the NALP1 inflammasome reconstituted in yeast. inhibition, % at 10 µM. AID 2071. S. cerevisiae NALP1/ASC/caspase-1 growth, X-gal OD620, 72 h. hit rate 0.61% among 280,000; in the data active means inhibition mostly above about 24%, no sharp cut-off; inactive means mostly below about 32%
TbMetRS inhib: Trypanosoma brucei MetRS inhibition; purified T. brucei MetRS, ATP depletion, Kinase-Glo luminescence; inhibition, % at 11.9 µM; hit rate 0.4% among 360,000; AID 624268;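 active means inhibition above a per-plate cutoff of the control wells' mean inhibition plus 3 SD, cut at about 5.5% in these data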;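 further: 0% = DMSO wells median and 100% = median of wells with control inhibitor compound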
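Test system: purified T. brucei MetRS enzyme. Also added: ATP, methionine and E. coli bulk tRNA substrates. Compound: 11.9 µM single point. Schedule: 15 min enzyme-compound preincubation, 2 h reaction, 10 min detection, 25 °C. Signal: luciferase luminescence of residual ATP, Kinase-Glo. Evaluation: percent inhibition versus plate control medians. Controls: DMSO wells, low control.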
MC4R ag barr: agonists of human melanocortin 4 receptor (MC4R) beta-arrestin | P32245 | U2OS MC4R beta-arrestin complementation, luminescence; percent of melanotan II response, DMSO zero | activation, % at 8.9 µM | hit rate 0.98% among 360,000;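 active means activation above a per-plate cutoff, the mean activation of sample wells on that plate plus 3 SD, cut at about 8% in these data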
NLRP3 yeast inh: NALP3 inhibition in yeast; Yeast reconstituted NLRP3/ASC/caspase-1, beta-gal luminescence, 24 h; inhibition, % at 10 µM; hit rate 0.39% among 330,000; AID 2825;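 active means inhibition of 50% or more; inactive means inhibition below 50%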;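 further: plate controls were induced DMSO wells for no effect and uninduced yeast grown without galactose for full effect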
cAMP nonselect: counter-screen for MC4R antagonists: nonselective cAMP signaling inhibitors; shares compounds with MC4R antagonist; parental U2OS, forskolin cAMP, LANCE TR-FRET; inhibition, % at 6.5 µM; hit rate 26% among 1,600;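 active means mean inhibition over triplicates above the low-control well mean plus 3 SD, set per campaign, cut at about 13% in these data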;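 further: signal is single emission at 671 nm which falls as cellular cAMP rises; 0% = forskolin-stimulated wells and 100% = buffer without forskolin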
MC4R antag conf: human MC4R cAMP antagonism confirmation; inhibition, % at 6.5 µM; AID 602195; shares compounds with MC4R antagonist; hit rate 27% among 1,600; MC4R-expressing cells, MTII-stimulated cAMP, TR-FRET; in the data active means inhibition above about 29%;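 further: 0% = agonist stimulated wells alone and 100% = agonist stimulated wells plus saturating reference antagonist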
* = called active by the depositor; . = not tested or not shown.

SMILES | MC4R antagonist | A1 inh | NALP1 inh | TbMetRS inhib | MC4R ag barr | NLRP3 yeast inh | cAMP nonselect | MC4R antag conf
CCCCNc1c(-c2ccc(OC)c(Sc3ccc(OC)cc3)c2)nc2ccccn12 | 46* | -1 | . | 0 | 5 | 15 | 7 | 28
O=C(NC1=NCCS1)c1ccc(Cl)c(S(=O)(=O)N2CCCC2)c1 | 32* | 0 | -4 | 0 | 1 | 8 | 5 | 1
CC(=C/C(=O)O)/C=C/c1ccc([N+](=O)[O-])cc1 | -8 | -6 | 13 | 1 | 1 | . | . | .
C=CCN(C(=O)CCc1ccccc1OC)c1nc(-c2ccc(S(C)(=O)=O)cc2)cs1 | 31* | 1 | 6 | 1 | 1 | 18 | 0 | -3
O=C(/C=C/c1cccc(Cl)c1)Nc1ncccn1 | 9 | -2 | 33 | 0 | 0 | 18 | . | .
COc1ccc(Cl)cc1NC(=O)CN(C)C(=O)c1cn(-c2ccccc2)nc1-c1cccnc1 | 9 | 0 | . | 0 | -1 | 12 | . | .
CN(C)c1cccc(C(=O)Nc2nnc(Cc3ccccc3)s2)c1 | 4 | 1 | 10 | -1 | 1 | 22 | . | .
O=C(O)C(Cc1c[nH]c2ccccc12)NS(=O)(=O)c1cccc(Cl)c1Cl (stereo not drawn) | 29* | 1 | 13 | 0 | 1 | 1 | 2 | 2
CC(CCc1ccccc1)NC(=O)CN1CCSc2ccccc21 (stereo not drawn) | 31* | 0 | 7 | 0 | -1 | 1 | -1 | -2
CC1CC(C)(C)NC2(CCCC2)N1 (stereo not drawn) | 8 | . | . | 0 | 0 | . | . | .
CCN(CC)CCOC(=O)c1ccc(NC(=S)NC(=O)/C=C/c2ccco2)cc1 | . | 1 | . | . | . | 10 | . | .
CCC1=NN(C(=O)CCc2ccccc2)C(O)(C(F)(F)F)C1 (stereo not drawn) | 0 | 0 | 4 | 0 | 0 | -7 | . | .
COc1ccc(S(=O)(=O)N(C)c2ccc(C(=O)Nc3ccccc3C(=O)N3CCOCC3)cc2)cc1OC | 4 | -1 | 8 | -1 | -2 | 17 | . | .
CS(=O)(=O)Nc1cccc(NC(=O)c2cccc3c(-c4cccc(C(N)=O)c4)coc23)c1 | 44* | . | . | 0 | 2 | . | 8 | 22
CN(C)c1ccnc(Nc2ccc(O)cc2)c1C#N | 29* | 0 | 19 | 0 | 1 | 2 | -1 | 3
N#CCC(=O)Nc1ccc(C(=O)OCC(=O)Nc2ccccc2Sc2ccccc2)cc1 | 31* | -1 | 9 | -1 | 1 | 14 | -3 | 9
COc1ccccc1OCC(=O)Nc1ccc(Cl)cc1 | 19 | 1 | 3 | 0 | 0 | 33 | . | .
Cc1cc(C)c(NC(=S)NC(=O)c2ccc(-c3ccccc3)cc2)c(C)c1 | 32* | 0 | 19 | 1 | -1 | . | -12 | -17
O=C(Nc1cccc(F)c1)C1CCCN(C(=O)c2ccc(Cl)cc2)C1 (stereo not drawn) | 0 | 1 | . | 0 | -1 | 11 | . | .
O=[N+]([O-])c1cc(-c2nc(-c3ccncc3)no2)ccc1Cl | 39* | -1 | 32 | -1 | -1 | -25 | 18* | 47*
O=S(=O)(NC1=NCCC1)c1ccc(F)cc1F | 29* | 0 | -8 | 0 | -3 | -1 | 5 | 13
CCOc1c(O)ccc(C2NC(=O)NC(C)=C2C(=O)OC)c1[N+](=O)[O-] (stereo not drawn) | 30* | 0 | 13 | 0 | -3 | 13 | -4 | -11
CCCOc1ccc(C(=O)c2ccccc2C(=O)OC2CCOC2=O)cc1OCCC (stereo not drawn) | 30* | 0 | . | 0 | -1 | -9 | 12 | 25
Cc1nc(SCC(=O)N(C)C2CCS(=O)(=O)C2)c(C#N)c(C)c1C (stereo not drawn) | 3 | -1 | . | 0 | -1 | -6 | . | .
CSc1ccc(CN2CCC(CO)(CCOc3ccccc3)CC2)cc1 | 14 | 0 | -10 | 1 | 2 | 33 | . | .
SMILES | MC4R antagonist | A1 inh | NALP1 inh | TbMetRS inhib | MC4R ag barr | NLRP3 yeast inh | cAMP nonselect | MC4R antag conf
O=Cc1cccc(OC(=O)Nc2ccccc2)c1 | 2 | -1 | . | 0 | -2 | 12 | . | .
COC(=O)c1ccc(N2CCN(C)CC2)c(NC(=O)c2sc3ccccc3c2Cl)c1 | 31* | 0 | . | -1 | 1 | . | -2 | -2
CC(=O)c1sc(C(C)(C)C)cc1NC(=O)c1ccccc1C(=O)O | 36* | -2 | 10 | 0 | -1 | -28 | 32* | 56*
COC(=O)CSc1nnc(-c2ccc(S(=O)(=O)NCc3cccs3)cc2)o1 | 43* | 0 | 9 | 0 | -2 | 5 | 17* | 44*
O=[N+]([O-])c1cc(Cl)c2cccnc2c1O | 2 | 0 | 2 | -1 | -2 | 1 | . | .
COc1ccc(-c2cc(C(=O)NCc3ccc(Cl)cc3)no2)cc1OC | 0 | 0 | . | -1 | 2 | 16 | . | .
O=C(CCc1ccccc1)n1nc(-c2ccccc2)nc1NCc1ccco1 | 33* | -1 | 16 | 0 | 0 | -12 | -2 | 5
CC(C)NC(=O)N(C)C[C@H]1Oc2ccc(NC(=O)c3ccncc3)cc2C(=O)N([C@H](C)CO)C[C@@H]1C | 6 | -3 | . | 0 | 2 | 2 | . | .
CC(C)(C)N(Cc1ccccc1)C(=O)COC(=O)c1ccc2ccccc2n1 | 12 | 0 | . | 0 | -2 | 16 | . | .
O=C(CCN1CCOCC1)c1ccc2c(c1)OCCO2 | 30* | 0 | 14 | 0 | -1 | -2 | 7 | 24
Cc1ccc(C(=O)NCC(=O)OC2CCCCC2=O)cc1C (stereo not drawn) | 8 | 0 | . | 0 | -2 | -2 | . | .
CN(c1ccc(OCC(=O)OCC(=O)Nc2ccc(Br)cc2)cc1)S(=O)(=O)c1cccs1 | 29* | 2 | 21 | 0 | -1 | -7 | 10 | 31*
CC1CC(C)CN(C(=O)Nc2ccc(Br)cc2)C1 (stereo not drawn) | 30* | 0 | 8 | 0 | 2 | 10 | -3 | -8

From PubChem BioAssay
